Assay results as given in ChEMBL document CHEMBL3259728, “Design, synthesis and biological evaluation of some novel substituted quinazolines as antitumor agents” (2014).

Experiments:
Type in all cases: functional
SF-268 [1] = experiment: Growth inhibition of human SF268 cells assessed as cell growth at 10^-4 M after 48 hrs by SRB assay; details: SF-268, 48 h, read-out: Activity
MDA-MB-231 [2] = experiment: Growth inhibition of human MDA-MB-231 cells assessed as cell growth at 10^-8 M after 48 hrs by SRB assay; details: MDA-MB-231, 48 h, read-out: Activity
SNB-75 [3] = experiment: Growth inhibition of human SNB75 cells assessed as cell growth at 10^-6 M after 48 hrs by SRB assay; details: SNB-75, 48 h, read-out: Activity
[4] = Cytotoxicity against human HCT15 cells after 48 hrs by SRB assay; details: HCT-15, 48 h
Procedure, shortened: (§1)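 NCI 60-cell-line panel of human tumour lines from nine cancer types. Continuous 48 h exposure at five 10-fold dilutions from 10^-4 to 10^-8 M, with 5-FU as positive control. SRB protein stain read spectrophotometrically at time zero, untreated control and each concentration. GI50, TGI and LC50 were derived from the [(Ti−Tz)/(C−Tz)]×100 growth relations, and out-of-range values are given as > or < the tested limits.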

K562 = experiment: Growth inhibition of human K562 cells assessed as cell growth at 10^-5 M after 48 hrs by SRB assay; details: K562, 48 h, read-out: Activity
MDA-MB-468 = experiment: Growth inhibition of human MDA-MB-468 cells assessed as cell growth at 10^-8 M after 48 hrs by SRB assay; details: MDA-MB-468, 48 h, read-out: Activity
COLO 205 = experiment: Growth inhibition of human COLO205 cells assessed as cell growth at 10^-6 M after 48 hrs by SRB assay; details: COLO 205, 48 h, read-out: Activity
Procedure, shortened: (§2)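 Five-dose NCI panel protocol. Each dose (10^-4 to 10^-8 M, 10-fold steps) was given as 48 h continuous exposure, and protein was measured by SRB staining. Percentage growth at each level is [(Ti−Tz)/(C−Tz)]×100, where Tz is time-zero absorbance and C is untreated control.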

KM12 = experiment: Growth inhibition of human KM12 cells assessed as cell growth at 10^-5 M after 48 hrs by SRB assay; details: KM12, 48 h, read-out: Activity
[5] = Growth inhibition of human LOXIMVI cells assessed as cell growth at 10^-4 M after 48 hrs by SRB assay; details: LOX IMVI, read-out: Activity
HT-29 = experiment: Growth inhibition of human HT-29 cells assessed as cell growth at 10^-6 M after 48 hrs by SRB assay; details: HT-29, 48 h, read-out: Activity
SW-620 = experiment: Cytotoxicity against human SW620 cells after 48 hrs by SRB assay; details: SW-620, 48 h; procedure, shortened: as §1
IGROV-1 = experiment: Growth inhibition of human IGROV1 cells assessed as cell growth at 10^-7 M after 48 hrs by SRB assay; details: IGROV-1, 48 h, read-out: Activity
[6] = Growth inhibition of human HCT15 cells assessed as cell growth at 10^-5 M after 48 hrs by SRB assay; details: HCT-15, 48 h, read-out: Activity
MDA-MB-231 [7] = experiment: Growth inhibition of human MDA-MB-231 cells assessed as cell growth at 10^-4 M after 48 hrs by SRB assay; details: MDA-MB-231, 48 h, read-out: Activity
A498 = experiment: Growth inhibition of human A498 cells assessed as cell growth at 10^-4 M after 48 hrs by SRB assay; details: A498, 48 h, read-out: Activity; procedure, shortened: as §2
HOP-62 [8] = experiment: Cytotoxicity against human HOP62 cells after 48 hrs by SRB assay; details: HOP-62, 48 h; procedure, shortened: as §1
ACHN = experiment: Growth inhibition of human ACHN cells assessed as cell growth at 10^-7 M after 48 hrs by SRB assay; details: read-out: Activity; procedure, shortened: as §2
CCRF-CEM = experiment: Growth inhibition of human CCRF-CEM cells assessed as cell growth at 10^-8 M after 48 hrs by SRB assay; details: read-out: Activity; procedure, shortened: as §2
[9] = Growth inhibition of human UACC62 cells assessed as cell growth at 10^-4 M after 48 hrs by SRB assay; details: UACC-62, 48 h, read-out: Activity
[10] = Growth inhibition of human UACC62 cells assessed as cell growth at 10^-8 M after 48 hrs by SRB assay; details: UACC-62, 48 h, read-out: Activity
SF-268 [11] = experiment: Growth inhibition of human SF268 cells assessed as cell growth at 10^-7 M after 48 hrs by SRB assay; details: SF-268, 48 h, read-out: Activity
MCF7 [12] = experiment: Growth inhibition of human MCF7 cells assessed as cell growth at 10^-5 M after 48 hrs by SRB assay; details: MCF7, 48 h, read-out: Activity
MCF7 [13] = experiment: Growth inhibition of human MCF7 cells assessed as cell growth at 10^-4 M after 48 hrs by SRB assay; details: MCF7, 48 h, read-out: Activity
Malme-3M = experiment: Growth inhibition of human MALME-3M cells assessed as cell growth at 10^-5 M after 48 hrs by SRB assay; details: read-out: Activity
HOP-62 [14] = experiment: Growth inhibition of human HOP62 cells assessed as cell growth at 10^-5 M after 48 hrs by SRB assay; details: HOP-62, 48 h, read-out: Activity
[15] = Growth inhibition of human EKVX cells assessed as cell growth at 10^-7 M after 48 hrs by SRB assay; details: read-out: Activity
786-0 [16] = experiment: Growth inhibition of human 786-0 cells assessed as cell growth at 10^-5 M after 48 hrs by SRB assay; details: 786-0, 48 h, read-out: Activity; procedure, shortened: as §2
786-0 [17] = experiment: Growth inhibition of human 786-0 cells assessed as cell growth at 10^-8 M after 48 hrs by SRB assay; details: 786-0, 48 h, read-out: Activity; procedure, shortened: as §2
SNB-75 [18] = experiment: Growth inhibition of human SNB75 cells assessed as cell growth at 10^-5 M after 48 hrs by SRB assay; details: SNB-75, 48 h, read-out: Activity
M14 = experiment: Growth inhibition of human M14 cells assessed as cell growth at 10^-7 M after 48 hrs by SRB assay; details: M14, 48 h, read-out: Activity
[19] = Growth inhibition of human UACC62 cells assessed as cell growth at 10^-5 M after 48 hrs by SRB assay; details: UACC-62, 48 h, read-out: Activity
[20] = read-out: LC50 (the source's name)
[21] = read-out: pLC50 (the source's name) (converted)

## Cc1ccc(-c2nc3ccc(Cl)cc3c(=O)n2/N=C/c2ccccc2)cc1
SF-268 [1]
  growth at 100 µM: 36%
MDA-MB-231 [2]
  growth at 0.01 µM: 108%
SNB-75 [3]
  growth at 1 µM: 64%
[4]; read-out: GI50
  GI50: > 100 µM
[4]; [20]
  CC50: > 100 µM
[4]; read-out: TGI
  TGI: > 100 µM
[4]; read-out: pGI50 (converted)
  GI50: > 100 µM
[4]; [21]
  CC50: > 100 µM
[4]; read-out: pTGI
  TGI: > 100 µM
K562
  growth at 10 µM: 72%
MDA-MB-468
  growth at 0.01 µM: 91%
COLO 205
  growth at 1 µM: 119%
KM12
  growth at 10 µM: 74%
[5]
  growth at 100 µM: 48%
HT-29
  growth at 1 µM: 94%
SW-620; read-out: GI50
  GI50: > 100 µM
SW-620; [20]
  CC50: > 100 µM
SW-620; read-out: TGI
  TGI: > 100 µM
SW-620; read-out: pGI50 (converted)
  GI50: > 100 µM
SW-620; [21]
  CC50: > 100 µM
SW-620; read-out: pTGI
  TGI: > 100 µM
IGROV-1
  growth at 0.1 µM: 78%
[6]
  growth at 10 µM: 79%
MDA-MB-231 [7]
  growth at 100 µM: 16%
A498
  growth at 100 µM: 17%
HOP-62 [8]; read-out: GI50
  GI50: 1.98 µM
HOP-62 [8]; [20]
  CC50: 31.8 µM
HOP-62 [8]; read-out: TGI
  TGI: 5.09 µM
HOP-62 [8]; read-out: pGI50 (converted)
  GI50: 2 µM
HOP-62 [8]; [21]
  CC50: 31.6 µM
HOP-62 [8]; read-out: pTGI (converted)
  TGI: 5.13 µM
ACHN
  growth at 0.1 µM: 88%
CCRF-CEM
  growth at 0.01 µM: 98%
[9]
  growth at 100 µM: 32%
[10]
  growth at 0.01 µM: 93%
SF-268 [11]
  growth at 0.1 µM: 88%
MCF7 [12]
  growth at 10 µM: 59%
MCF7 [13]
  growth at 100 µM: 38%
Malme-3M
  growth at 10 µM: 43%
HOP-62 [14]
  growth at 10 µM: 36%
[15]
  growth at 0.1 µM: 79%
786-0 [16]
  growth at 10 µM: 18%
786-0 [17]
  growth at 0.01 µM: 90%
SNB-75 [18]
  growth at 10 µM: 31%
M14
  growth at 0.1 µM: 96%
[19]
  growth at 10 µM: 62%
